Here are results for three compounds from ChEMBL document CHEMBL4725388, “Characterization of Aminobenzylphenols as Protein Disulfide Isomerase Inhibitors in Glioblastoma Cell Lines” (J Med Chem, 2020).

The source made the active and inactive calls. No cut-off for these calls is given here.

Data set [1] addresses T1, Protein disulfide-isomerase (Homo sapiens, UniProt P07237). Nature of the data set: Inhibition of recombinant human wild-type N-terminal His-tagged PDIA1 expressed in Escherichia coli strain BL21(DE3) using bovine insulin as substrate preincubated for 1 hr followed by substrate addition. The gist of the method:
(§1)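 IC50 from dose-response curves; PDI reductase assay for enzyme, MTT in U-87 MG cells for cytotoxicity; mean ± SD of at least three independent experiments.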
Target sequence in this assay (P07237 whole entry): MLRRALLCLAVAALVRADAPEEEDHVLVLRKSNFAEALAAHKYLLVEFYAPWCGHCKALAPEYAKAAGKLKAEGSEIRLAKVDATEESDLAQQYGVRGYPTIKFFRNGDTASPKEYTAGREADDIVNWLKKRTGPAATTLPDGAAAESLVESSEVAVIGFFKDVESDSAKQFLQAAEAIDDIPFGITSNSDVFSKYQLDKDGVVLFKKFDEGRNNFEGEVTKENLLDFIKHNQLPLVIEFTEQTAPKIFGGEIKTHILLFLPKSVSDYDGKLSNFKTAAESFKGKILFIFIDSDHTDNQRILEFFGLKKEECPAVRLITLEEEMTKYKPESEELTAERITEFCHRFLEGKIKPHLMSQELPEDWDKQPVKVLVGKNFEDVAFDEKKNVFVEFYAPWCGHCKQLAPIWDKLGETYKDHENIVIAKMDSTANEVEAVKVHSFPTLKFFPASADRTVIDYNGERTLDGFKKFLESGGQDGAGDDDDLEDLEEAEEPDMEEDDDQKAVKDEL

Data set [2] addresses T1, Protein disulfide-isomerase. Nature of the data set: Inhibition of N-(4-(5,5-Difluoro-1,3,7,9-tetramethyl-5H-4(Gamma4),5(Gamma4)-dipyrrolo[1,2-c:2',1'-f][1,3,2]diazaborinin-10-yl))-N-(2-(4-((6-hydroxybenzo[d]-[1,3]dioxol-5-yl)(piperidin-1-yl)methyl)benzamido)ethyl)-benzamide binding to PDIA1 in human U-87 MG cell lysates measured after 24 hrs by PAGE analysis. The class given is subcellular.
Target sequence in this assay (P07237 18-508 limits assumed): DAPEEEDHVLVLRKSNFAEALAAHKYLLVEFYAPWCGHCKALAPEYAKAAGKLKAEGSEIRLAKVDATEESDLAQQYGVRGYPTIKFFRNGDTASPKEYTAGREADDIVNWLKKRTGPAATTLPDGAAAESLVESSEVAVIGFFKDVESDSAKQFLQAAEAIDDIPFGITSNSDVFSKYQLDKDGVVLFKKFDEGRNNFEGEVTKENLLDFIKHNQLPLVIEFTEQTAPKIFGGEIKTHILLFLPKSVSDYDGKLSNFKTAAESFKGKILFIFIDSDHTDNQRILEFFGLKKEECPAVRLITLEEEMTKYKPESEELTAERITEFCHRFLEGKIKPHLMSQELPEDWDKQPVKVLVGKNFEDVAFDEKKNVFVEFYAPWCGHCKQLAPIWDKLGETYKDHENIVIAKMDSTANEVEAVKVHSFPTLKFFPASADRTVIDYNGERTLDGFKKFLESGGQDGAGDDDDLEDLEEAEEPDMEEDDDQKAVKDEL

Data set [3] deals with T2, Protein disulfide-isomerase A2 (Homo sapiens, UniProt Q13087).
T2 sequence (Q13087 whole entry): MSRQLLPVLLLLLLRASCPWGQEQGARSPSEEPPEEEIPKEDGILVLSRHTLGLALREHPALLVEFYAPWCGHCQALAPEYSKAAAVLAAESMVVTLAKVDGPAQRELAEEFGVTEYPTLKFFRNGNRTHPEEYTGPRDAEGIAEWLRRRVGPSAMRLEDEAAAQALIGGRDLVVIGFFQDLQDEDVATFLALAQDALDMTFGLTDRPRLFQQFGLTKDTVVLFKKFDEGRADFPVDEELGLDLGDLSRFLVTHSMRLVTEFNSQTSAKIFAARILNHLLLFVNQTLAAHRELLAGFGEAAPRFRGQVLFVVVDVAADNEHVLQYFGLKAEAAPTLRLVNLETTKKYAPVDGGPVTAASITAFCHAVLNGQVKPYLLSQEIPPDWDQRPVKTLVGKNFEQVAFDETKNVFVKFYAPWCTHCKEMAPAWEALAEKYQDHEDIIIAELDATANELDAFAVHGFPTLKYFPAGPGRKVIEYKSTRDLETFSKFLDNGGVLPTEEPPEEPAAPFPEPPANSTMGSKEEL
The data set is described as follows: Inhibition of N-(4-(5,5-Difluoro-1,3,7,9-tetramethyl-5H-4(Gamma4),5(Gamma4)-dipyrrolo[1,2-c:2',1'-f][1,3,2]diazaborinin-10-yl))-N-(2-(4-((6-hydroxybenzo[d]-[1,3]dioxol-5-yl)(piperidin-1-yl)methyl)benzamido)ethyl)-benzamide binding to recombinant PDIA2 (unknown origin) measured after 24 hrs by PAGE analysis.

In data set [4] the target is T3, Protein disulfide-isomerase A3 (Homo sapiens, UniProt P30101).
T3 sequence (P30101 whole entry): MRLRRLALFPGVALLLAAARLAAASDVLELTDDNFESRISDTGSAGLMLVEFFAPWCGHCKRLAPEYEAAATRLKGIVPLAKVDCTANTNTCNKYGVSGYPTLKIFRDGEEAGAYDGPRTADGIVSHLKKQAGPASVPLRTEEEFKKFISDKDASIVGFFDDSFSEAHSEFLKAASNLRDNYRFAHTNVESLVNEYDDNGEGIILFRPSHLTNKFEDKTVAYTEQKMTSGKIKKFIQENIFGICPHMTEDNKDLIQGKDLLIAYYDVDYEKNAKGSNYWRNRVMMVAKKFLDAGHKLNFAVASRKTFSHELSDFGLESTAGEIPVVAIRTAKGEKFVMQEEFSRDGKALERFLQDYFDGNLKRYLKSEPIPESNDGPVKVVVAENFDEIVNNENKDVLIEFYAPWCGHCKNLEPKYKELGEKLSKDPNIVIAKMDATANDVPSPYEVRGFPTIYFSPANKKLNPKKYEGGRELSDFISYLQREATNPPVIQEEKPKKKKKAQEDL
Nature of the data set: Inhibition of N-(4-(5,5-Difluoro-1,3,7,9-tetramethyl-5H-4(Gamma4),5(Gamma4)-dipyrrolo[1,2-c:2',1'-f][1,3,2]diazaborinin-10-yl))-N-(2-(4-((6-hydroxybenzo[d]-[1,3]dioxol-5-yl)(piperidin-1-yl)methyl)benzamido)ethyl)-benzamide binding to recombinant PDIA3 (unknown origin) measured after 24 hrs by PAGE analysis.

Data set [5] concerns the target T1, Protein disulfide-isomerase. The data set is described as follows: Inhibition of recombinant human wild-type N-terminal His-tagged PDIA1 expressed in Escherichia coli strain BL21(DE3) at 40 uM using bovine insulin as substrate preincubated for 1 hr followed by substrate addition relative to control.
Target sequence in this assay (P07237 18-508 limits assumed): as the sequence (P07237 18-508 limits assumed) above
In data set [6] the test system is U-87 MG. The data set is described as follows: Cytotoxicity against human U-87 MG cells assessed as growth inhibition at 30 uM measured after 72 hrs by MTT assay relative to control. The class given is functional, U-87MG ATCC. To be noted: read-out: GI. The gist of the method:
(§2)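 Single-concentration screen: percent inhibition of cell growth at 30 μM in U-87 MG and MIA PaCa-2 cells by MTT.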
A general note: Formazan colour is commonly taken as a measure of viable cells.

A further data set deals with MIA PaCa-2. The data set is described as follows: Cytotoxicity against human MIA PaCa-2 cells assessed as growth inhibition at 30 uM measured after 72 hrs by MTT assay relative to control. It is filed as functional. To be noted: read-out: GI. The gist of the method: as §2
Data set [7] concerns Protein disulfide-isomerase (Homo sapiens), P07237 [H256A]. The data set is described as follows: Inhibition of recombinant human wild-type N-terminal His-tagged PDIA1 H256A mutant expressed in Escherichia coli strain BL21(DE3) using bovine insulin as substrate preincubated for 1 hr followed by substrate addition.
Sequence of Protein disulfide-isomerase (Homo sapiens), P07237 [H256A] (P07237 whole entry H256A): as the sequence (P07237 whole entry) above, with H256A counted along it
The subject of data set [8] is U-87 MG. Nature of the data set: Cytotoxicity against human U-87 MG cells assessed as growth inhibition measured after 72 hrs by MTT assay. It is filed as functional, cell-based, U-87MG ATCC. An outline of the steps: as §1
The target in data set [9] is T1, Protein disulfide-isomerase. The data set is described as follows: Binding affinity to recombinant human wild-type N-terminal His-tagged PDIA1 expressed in Escherichia coli strain BL21(DE3) assessed as change in melting temperature at 100 uM by ROX dye based thermal shift assay.
Target sequence in this assay (P07237 18-508 limits assumed): as the sequence (P07237 18-508 limits assumed) above
For data set [10] the target is unchanged. The data set is described as follows: Inhibition of recombinant human wild-type N-terminal His-tagged PDIA1 expressed in Escherichia coli strain BL21(DE3) assessed as ratio of Kinact to Ki using bovine insulin as substrate preincubated for 5 to 60 mins followed by substrate addition. To be noted: time min 5-60. An outline of the steps: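 Activity measured in PDI reductase assay (insulin substrate, absorbance followed over time) at several inhibitor concentrations and preincubation times of 5 to 60 minutes; kinact/KI derived from concentration- and time-dependent inhibition curves.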
Target sequence in this assay (P07237 18-508 limits assumed): as above

For data set [11] the target is unchanged. Nature of the data set: Displacement of PACMA57 from recombinant human wild-type N-terminal His-tagged PDIA1 expressed in Escherichia coli strain BL21(DE3) at 100 uM measured after overnight incubation by gel-based imaging analysis.
Target sequence in this assay (P07237 18-508 limits assumed): as above
For data set [12] the target is unchanged. Nature of the data set: Irreversible inhibition of recombinant human wild-type N-terminal His-tagged PDIA1 expressed in Escherichia coli strain BL21(DE3) at 400 uM using bovine insulin as substrate preincubated for 30 mins followed by 100-fold dilution substrate addition further incubated for 1 hr and subsequent substrate addition. To be noted: time 1.5 hrs.
Target sequence in this assay (P07237 18-508 limits assumed): as above

The target is the same in data set [13]. The data set is described as follows: Displacement of ANS from recombinant human wild-type N-terminal His-tagged PDIA1 expressed in Escherichia coli strain BL21(DE3) at 100 uM measured after 1 hr by fluorescence assay.
Data set [14] has the same target. The data set is described as follows: Inhibition of recombinant human wild-type N-terminal His-tagged PDIA1 expressed in Escherichia coli strain BL21(DE3) at 10 uM using bovine insulin as substrate preincubated for 1 hr followed by substrate addition in presence of N-acetyl cysteine. An outline of the steps:
(§3)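 Compound incubated with N-acetyl cysteine before addition to the PDI reductase assay with PDIA1, at a final compound concentration of 10 μM.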

Data set [15] shares this target. The data set is described as follows: Inhibition of recombinant human wild-type N-terminal His-tagged PDIA1 expressed in Escherichia coli strain BL21(DE3) at 10 uM using bovine insulin as substrate preincubated for 1 hr followed by substrate addition in presence of glutathione. An outline of the steps: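 Glutathione added to the PDI reaction buffer before 10 μM compound; screening done with 5 mM GSH, reductase assay DTT at 500 μM.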

Data set [16] has the same target. Nature of the data set: Inhibition of recombinant human wild-type N-terminal His-tagged PDIA1 expressed in Escherichia coli strain BL21(DE3) at 10 uM using bovine insulin as substrate […]. An outline of the steps:
as §3

Data set [17] relates to U-87 MG. Nature of the data set: Inhibition of colony formation in BSO-treated human U-87 MG cells at 0.3 to 3 uM measured after 10 to 14 days by crystal violet staining based assay. The class given is functional, cell-based. To be noted: U-87MG ATCC, dose microM 0.3-3, time day 10-14. An outline of the steps: (§4)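 U-87 MG cells pretreated with BSO for 24 hours before compound addition; read-out by colony formation assay.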

Data set [18] deals with U-87 MG. The data set is described as follows: Inhibition of colony formation in BSO-treated human U-87 MG cells at 0.3 to 10 uM measured after 10 to 14 days by crystal violet staining based assay. It is filed as functional, cell-based. To be noted: U-87MG ATCC, dose microM 0.3-10, time day 10-14. An outline of the steps:
as §4

In general, IC50 refers to the point on the concentration scale where inhibition reaches its midpoint. In general, inhibition refers to how much of the control response was suppressed. Regarding `Oc1cc2c(cc1C(c1ccccc1)N1CCCCC1)OCO2` (configuration not stated), in data set [1], the IC50 came to 2900 nM. The inhibition result in data set [2] was “Dose-dependent effect”. Further, the “inhibition (INH)” value in [3] and in data set [4] was “Dose-dependent effect” throughout.

Usually ΔTm stands for the shift of the melting midpoint relative to a reference. As for `COc1ccc(C(c2cc3c(cc2O)OCO3)N2CCOCC2)cc1OC` (configuration not stated), the inhibition in data set [5] was 50%. The inhibition of growth at 30 µM in the data set with U-87 MG [6] and in the data set with MIA PaCa-2 was above 40% in each case. For the same compound, the IC50 came out at 300 nM in data set [1] and 18300 nM with U-87 MG [8]. Besides, the inhibition result (in data set [7]; in data set [11]; in [12]; in data set [16]; with U-87 MG [17]) was “Active” throughout. Besides, in data set [9], the ΔTm is -0.36 °C. Further, the Ratio in [10] was 2.6 10^3/M/s. The inhibition result in data set [13], in [14] and in [15] was “inactive” throughout.

With `Oc1c(C(Nc2ccccn2)c2ccc(Cl)cc2)ccc2cccnc12` (configuration not stated), in data set [5], the inhibition stood at 50%. Also, the inhibition of growth at 30 µM in the data set with U-87 MG [6] and with MIA PaCa-2 was above 40% each time. Besides, the concentration for half-maximal inhibition (IC50) was found to be 170 nM in [1] and 10600 nM in the data set on U-87 MG [8]. Further, the inhibition result (in data set [7]; in data set [16]; in the data set on U-87 MG [18]) was “Active” each time. Also, in data set [9], the ΔTm is -0.05 °C. The inhibition result in data set [12], in [13], in [14] and in data set [15] was “inactive” throughout.
